Assay results published in ChEMBL document CHEMBL4680209, “Design, synthesis, and evaluation of new 2-(quinoline-4-yloxy)acetamide-based antituberculosis agents” (Eur J Med Chem, 2020).
Converted amounts (≈) assume the structure as drawn.

How the values were obtained:
[1] = system: Mycobacterium tuberculosis H37Rv; assay: Inhibition of Mycobacterium tuberculosis H37Rv ATCC 27294 QcrB assessed as reduction in bacterial growth by resazurin reduction microplate assay
Summary of the method: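 REMA in Middlebrook 7H9 with 10% ADC and 5% DMSO. Compounds come from 2 mg/mL DMSO stocks as 10-point 2-fold serial dilutions, with a top concentration of 5–40 µg/mL set by solubility. MIC is the lowest concentration preventing resazurin blue-to-pink conversion. Three independent experiments; the modal or highest value is reported, in µM.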

[2] = Half life in human liver S9 fraction at 2 uM measured after 30 mins in presence of NADPH by HPLC-MS analysis; format: ADME, subcellular
Summary of the method: (§1)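 Compound at 2 µM incubated at 37°C with 1 mg/mL human liver S9 fraction (9,000 × g post-mitochondrial supernatant) containing NADPH. Remaining compound quantified by HPLC-MS/MS at 0, 5, 15 and 30 min to give in vitro disappearance half-life and intrinsic clearance (mL/min/kg). Verapamil served as positive control.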

[3] = Cytotoxicity against human HepG2 cells assessed as reduction in cell viability measured after 72 hrs by MTT assay; format: cell-based
Summary of the method: (§2)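 Vero (2×10^3 cells/well) or HepG2 (4×10^3 cells/well) grown in DMEM with 10% inactivated FBS, gentamicin and amphotericin B, seeded 24 h, then exposed to compound at 1, 5 and 20 µM (2% DMSO) for 72 h at 37 °C, 5% CO2. MTT (5 mg/mL) added for 4 h; absorbance 570/655 nm. Viability relative to 2% DMSO control wells; CC50 derived.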

[4] = Cytotoxicity against African green monkey Vero cells assessed as reduction in cell viability measured after 72 hrs by MTT assay; format: cell-based; settings: chlorocebus sabaeus; summary of the method: as §2
[5] = Cytotoxicity against African green monkey Vero cells assessed as reduction in cell viability measured after 72 hrs by neutral red uptake assay; format: cell-based; settings: chlorocebus sabaeus
Summary of the method: (§3)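 Vero (2×10^3 cells/well) or HepG2 (4×10^3 cells/well) in DMEM with 10% inactivated FBS, seeded 24 h, treated at 1, 5 and 20 µM in 2% DMSO for 72 h at 37 °C, 5% CO2. After PBS wash, neutral red (25 µg/mL, serum-free medium) for 3 h; dye extracted with acetic acid/EtOH/water (1:50:49) for 30 min; absorbance 562 nm; viability versus 2% DMSO controls.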

[6] = Cytotoxicity against human HepG2 cells assessed as reduction in cell viability measured after 72 hrs by neutral red uptake assay; format: cell-based; summary of the method: as §3
[7] = Intrinsic clearance in human liver S9 fraction at 2 uM measured after 30 mins in presence of NADPH by HPLC-MS analysis; format: ADME, subcellular; settings: read-out: CLH; summary of the method: as §1
RAW264.7 = assay: Inhibition of Mycobacterium tuberculosis H37Rv ATCC 27294 QcrB infected in mouse RAW264.7 cells assessed as colony forming unit at 5 uM measured after 5 days (reference value: 4.66 +/- 0.23 log10CFU); format: cell-based; settings: time 5.0 day
[8] = Ratio of MIC for inhibition of Mycobacterium tuberculosis H37Rv ATCC 27294 QcrB assessed as reduction in bacterial growth to MIC for inhibition of Mycobacterium tuberculosis PT20 clinical isolate QcrB assessed as reduction in bacterial growth
[9] = Ratio of MIC for inhibition of Mycobacterium tuberculosis H37Rv ATCC 27294 QcrB assessed as reduction in bacterial growth to MIC for inhibition of Mycobacterium tuberculosis PT2 clinical isolate QcrB assessed as reduction in bacterial growth
[10] = Ratio of MIC for inhibition of Mycobacterium tuberculosis H37Rv ATCC 27294 QcrB assessed as reduction in bacterial growth to MIC for inhibition of Mycobacterium tuberculosis PT12 clinical isolate QcrB assessed as reduction in bacterial growth

## COc1ccc2nc(C)cc(OCC(=O)c3ccccc3OC)c2c1
[1]
  MIC: 29.6 µM (≈ 9.99 µg/mL)

## COc1ccc2nc(C)cc(OCc3ccc4ccccc4c3)c2c1
[1]
  MIC: 7.6 µM (≈ 2.5 µg/mL)

## COc1ccc2nc(C)cc(OCc3cccc(Cl)c3)c2c1
[1]
  MIC: 7.9 µM (≈ 2.48 µg/mL)

## COc1ccc2nc(C)cc(OCC(=O)c3ccc(F)cc3)c2c1
[1]
  MIC: 30.7 µM (≈ 9.99 µg/mL)

## COc1cc(COc2cc(C)nc3ccc(OC)cc23)cc(OC)c1
[1]
  MIC: 29.5 µM (≈ 10 µg/mL)

## COc1ccc2nc(C)cc(OCc3ccc(F)cc3)c2c1
[1]
  MIC: 16.8 µM (≈ 5 µg/mL)

## COc1ccc2nc(C)cc(OCC(=O)c3ccc(-c4ccccc4)cc3)c2c1
[1]
  MIC: 13 µM (≈ 4.98 µg/mL)

## COc1ccc2nc(C)cc(OCc3cccc(F)c3)c2c1
[1]
  MIC: 16.8 µM (≈ 5 µg/mL)

## NNC(=O)c1ccncc1
[1]
  MIC: 2.3 µM (≈ 0.315 µg/mL)

## COc1ccc2nc(C)cc(OCc3cccc(Br)c3)c2c1
[1]
  MIC: 13.9 µM (≈ 4.98 µg/mL)

## COc1ccc2nc(C)cc(OCC(=O)c3ccc(Cl)c(Cl)c3)c2c1
[1]
  MIC: 6.6 µM (≈ 2.48 µg/mL)

## COc1ccc2nc(C)cc(OCC(=O)c3ccc(C)cc3)c2c1
[1]
  MIC: 15.6 µM (≈ 5.01 µg/mL)

## COc1ccc2nc(C)cc(OCc3ccc(Br)c(Cl)c3)c2c1
[1]
  MIC: 1.6 µM (≈ 0.628 µg/mL)

## COc1ccc2nc(C)cc(OCc3ccc(Br)cc3)c2c1
[1]
  MIC: 13.9 µM (≈ 4.98 µg/mL)

## CO[C@H]1/C=C/O[C@@]2(C)Oc3c(C)c(O)c4c(O)c(c(/C=N/N5CCN(C)CC5)c(O)c4c3C2=O)NC(=O)/C(C)=C\C=C\[C@H](C)[C@H](O)[C@@H](C)[C@@H](O)[C@@H](C)[C@H](OC(C)=O)[C@@H]1C
[1]
  MIC: 0.05 µM (≈ 0.0411 µg/mL)

## COc1ccc2nc(C)cc(OC(C)C(=O)c3ccccc3)c2c1 (stereo unspecified)
[1]
  MIC: 31.1 µM (≈ 9.99 µg/mL)

## COc1ccc2nc(C)cc(OCc3ccc(Cl)c(Cl)c3)c2c1
[1]
  MIC: 0.3 µM (≈ 0.104 µg/mL)
[2]
  half-life at 2 µM: 30.6 min
[3]
  CC50 at 72 h: 14.4 µM
[4]
  CC50 at 72 h: > 20 µM
[5]
  CC50 at 72 h: > 20 µM
[6]
  CC50 at 72 h: 14.9 µM
[7]
  CLint scaled at 2 µM: 12.6 mL/min/kg
RAW264.7
  Activity: 3.8 log10CFU

## COc1ccc2nc(C)cc(OCC(=O)c3cccc(Cl)c3)c2c1
[1]
  MIC: 1.8 µM (≈ 0.615 µg/mL)
[2]
  half-life at 2 µM: 78.2 min
[8]
  Ratio: 1.9
[3]
  CC50 at 72 h: > 20 µM
[4]
  CC50 at 72 h: > 20 µM
[9]
  Ratio: 1.9
[10]
  Ratio: 1.9
[5]
  CC50 at 72 h: > 20 µM
[6]
  CC50 at 72 h: > 20 µM
[7]
  CLint scaled at 2 µM: 7.7 mL/min/kg
RAW264.7
  Activity: 3.8 log10CFU

## COc1ccc2nc(C)cc(OCc3ccc([N+](=O)[O-])cc3)c2c1
[1]
  MIC: 30.8 µM (≈ 9.99 µg/mL)

## COc1ccc2nc(C)cc(OCCc3ccccc3)c2c1
[1]
  MIC: 34.1 µM (≈ 10 µg/mL)

## COc1ccc2nc(C)cc(OCC(=O)c3ccc(Br)cc3)c2c1
[1]
  MIC: 14.6 µM (≈ 5.64 µg/mL)

## COc1ccc2nc(C)cc(OCc3ccccc3Cl)c2c1
[1]
  MIC: 18.8 µM (≈ 5.9 µg/mL)

## COc1ccc2nc(C)cc(OCc3ccc(F)c(F)c3)c2c1
[1]
  MIC: 3.9 µM (≈ 1.23 µg/mL)

## COc1ccc2nc(C)cc(OCc3ccc(C(F)(F)F)cc3)c2c1
[1]
  MIC: 7.2 µM (≈ 2.5 µg/mL)

## COc1ccc2nc(C)cc(OCc3cccc(C(F)(F)F)c3)c2c1
[1]
  MIC: 7.2 µM (≈ 2.5 µg/mL)

## COc1ccc2nc(C)cc(OCc3ccc(Cl)cc3)c2c1
[1]
  MIC: 15.9 µM (≈ 4.99 µg/mL)

## COc1cccc(C(=O)COc2cc(C)nc3ccc(OC)cc23)c1
[1]
  MIC: 14.8 µM (≈ 4.99 µg/mL)

## COc1ccc2nc(C)cc(OCc3ccccc3F)c2c1
[1]
  MIC: 19.2 µM (≈ 5.71 µg/mL)

## COc1ccc2nc(C)cc(OCc3ccc4c(c3)OCO4)c2c1
[1]
  MIC: 30.9 µM (≈ 9.99 µg/mL)

## COc1ccc2nc(C)cc(OCc3ccc(C(C)C)cc3)c2c1
[1]
  MIC: 1.9 µM (≈ 0.611 µg/mL)
[2]
  half-life at 2 µM: 10 min
[8]
  Ratio: 1.9
[3]
  CC50 at 72 h: 13.1 µM
[4]
  CC50 at 72 h: > 20 µM
[9]
  Ratio: 1.9
[10]
  Ratio: 1.9
[5]
  CC50 at 72 h: > 20 µM
[6]
  CC50 at 72 h: 13 µM
[7]
  CLint scaled at 2 µM: 17.4 mL/min/kg

## COc1ccc(C(=O)COc2cc(C)nc3ccc(OC)cc23)cc1
[1]
  MIC: 7.4 µM (≈ 2.5 µg/mL)

## COc1ccc2nc(C)cc(OCc3cccc(Cl)c3Cl)c2c1
[1]
  MIC: 28.7 µM (≈ 9.99 µg/mL)

## COc1ccc2nc(C)cc(OCC(=O)c3ccccc3)c2c1
[1]
  MIC: 1.3 µM (≈ 0.4 µg/mL)
[2]
  half-life at 2 µM: 87.5 min
[3]
  CC50 at 72 h: > 20 µM
[4]
  CC50 at 72 h: > 20 µM
[5]
  CC50 at 72 h: > 20 µM
[6]
  CC50 at 72 h: > 20 µM
[7]
  CLint scaled at 2 µM: 7.1 mL/min/kg
RAW264.7
  Activity: 4.06 log10CFU

## COc1ccc2nc(C)cc(OCC(=O)c3ccc(CC(C)C)cc3)c2c1
[1]
  MIC: 6.9 µM (≈ 2.51 µg/mL)

## COc1ccc2nc(C)cc(OCC(=O)c3ccc(Cl)cc3)c2c1
[1]
  MIC: 12.9 µM (≈ 4.41 µg/mL)

## COc1ccc2nc(C)cc(OCc3ccc(C(C)(C)C)cc3)c2c1
[1]
  MIC: 3.7 µM (≈ 1.24 µg/mL)

## COc1ccc2nc(C)cc(OCc3ccccc3)c2c1
[1]
  MIC: 5.6 µM (≈ 1.56 µg/mL)

## COc1cccc(COc2cc(C)nc3ccc(OC)cc23)c1
[1]
  MIC: 32.3 µM (≈ 9.99 µg/mL)
